# According to ChEMBL document CHEMBL5543129, “Peptide Inhibitor Targeting the Extraterminal Domain in BRD4 Potently Suppresses Breast Cancer Both In Vitro and In Vivo” (J Med Chem, 2024):
# Active and inactive are the calls of the source. The calls are words filed in the database; no cut-off is given here. Square brackets hold non-standard residues; d marks the D form. Peptide text beside a SMILES is read from it. Hyp = O=C(O)[C@@H]1C[C@@H](O)CN1; Ahx = NCCCCCC(=O)O
# How the values were obtained:
# [1] = Toxicity in BALB/c mouse xenografted with human MCF7 cells assessed as change in lung at 12.5 mg/kg, ip administered every 2 days in presence of 12.5 mg/kg JMJD6 inhibitor; assay type: organism-based; settings: in vivo, 48 h
# Procedure, shortened: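 Female BALB/c nude mice carried MCF7 xenografts (5 × 10^6 cells sc, E2 10–2 M brushed every 2 days) and were randomized at about 50 mm3. Peptide was given at 12.5 mg/kg ip every 2 days, and iJMJD6 (DMSO/PBS 1:20) at 12.5 mg/kg ip every other day, alone or combined. Body and organ weights were recorded.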
# [2] = Toxicity in BALB/c mouse xenografted with human MCF7 cells assessed as change in spleen weight at 12.5 mg/kg, ip administered every 2 days in presence of 50 mg/kg JQ1; assay type: organism-based; settings: in vivo, 48 h
# Mus musculus [3] = experiment: Downregulation of N-myc mRNA expression in BALB/c mouse tumor xenografted with human MCF7 cells at 25 mg/kg, ip administered every 2 days by RT-qPCR analysis; assay type: functional, organism-based
# [4] = Toxicity in BALB/c mouse xenografted with human MDA-MB-231 cells assessed as change in liver weight at 12.5 mg/kg, ip administered every 2 days in presence of 50 mg/kg JQ1; assay type: organism-based; settings: in vivo, 48 h
# Procedure, shortened: (§1)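 Female BALB/c nude mice (4–6 weeks) carried sc MDA-MB-231 xenografts (5 × 10^6 cells) and were randomized at about 50 mm3. Peptide (12.5 mg/kg ip in saline) and JQ1 (50 mg/kg ip, DMSO/10% HPBCD 1:10) were given every 2 days, alone or combined. Body weight was recorded, and heart, liver, spleen, lung and kidney morphology and weight were assessed.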
# MDA-MB-231 [5] = experiment: Antiproliferative activity against human MDA-MB-231 cells at 10 uM incubated for 1 week in presence of JMJD6 inhibitor by CellTiter 96 Aqueous One Solution based assay; assay type: functional, cell-based; settings: time 1.0 weeks
# Procedure, shortened: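 Cells seeded at 2 × 10^3/well and treated with peptide (10 μM) alone or combined with JQ1 (5 μM), iJMJD6 (10 μM) or ICI (2.5 μM), as the line states. Viability read by MTS reagent, 1 h at 37 °C, A490. Three biological repeats.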
# [6] = Toxicity in BALB/c mouse xenografted with human MCF7 cells assessed as change in organ weight at 2.5 mg/kg, ip administered every 2 days in presence of 12.5 mg/kg fulvestrant; assay type: organism-based; settings: in vivo, 48 h
# MCF7 [7] = experiment: Antitumor activity against human MCF7 cells xenografted in BALB/c nude mouse assessed as reduction in tumor volume at 12.5 mg/kg, ip administered every 2 days in presence of 50 mg/kg JQ1; assay type: functional, organism-based
# Procedure, shortened: (§2)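 Female BALB/c nude mice given 5 × 10^6 cells sc (MCF7 mice with E2 10^-2 M every 2 days), randomised at ~50 mm3. Peptide 12.5 mg/kg ip (saline) every 2 days, plus JQ1 50 mg/kg ip (DMSO/10% HPBCD 1:10) every 2 days or iJMJD6 12.5 mg/kg ip (DMSO/PBS 1:20). Caliper volume every 2 days; tumours weighed at the end.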
# T47D [8] = experiment: Inhibition of cell migration in human T47D cells at 10 uM incubated for 24 hrs in presence of fulvestrant by inverted microscopic analysis; assay type: functional, cell-based
# Procedure, shortened: (§3)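 Cells are seeded at 5 × 10^5/well and scratched at 80–90% confluence. They are kept in serum-free medium with peptide (10 μM); partner agents are JQ1 5 μM, iJMJD6 10 μM, or ICI 2.5 μM. Wound area is imaged by inverted microscope at 0 and 12 or 24 h. Wound closure % = (A0−A1)/A0 × 100. Three biological repeats.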
# T47D [9] = experiment: Antiproliferative activity against human T47D cells at 10 uM incubated for 1 week in presence of tamoxifen by CellTiter 96 Aqueous One Solution based assay; assay type: functional, cell-based; settings: time 1.0 weeks
# Procedure, shortened: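 Tamoxifen-resistant MCF7 or T47D cells treated with peptide (10 μM) or tamoxifen (3 μM), alone or combined. Viability read by MTS reagent, 1 h at 37 °C, A490.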
# [10] = Downregulation of […] protein expression in human MCF7 cells assessed as fold change in remaining c-Myc level at 10 uM incubated for 24 hrs by immunoblotting analysis (reference value: 1); assay type: functional
# Procedure, shortened: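 Cells treated with peptide (10 μM) for 24 h. Lysates in Tris/NaCl/EDTA/1% Triton X-100, run on 10% SDS-PAGE and immunoblotted with ECL detection. β-actin as loading control. Three repeats, quantified against untreated cells.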
# [11] = Toxicity in BALB/c mouse xenografted with human MDA-MB-231 cells assessed as change in spleen morphology at 12.5 mg/kg, ip administered every 2 days in presence of 50 mg/kg JQ1; assay type: organism-based; settings: in vivo, 48 h; procedure, shortened: as §1
# Mus musculus [12] = experiment: Downregulation of BRD4 mRNA expression in BALB/c mouse tumor xenografted with human MDA-MB-231 cells at 25 mg/kg, ip administered every 2 days by RT-qPCR analysis; assay type: functional, organism-based
# [13] = Toxicity in BALB/c mouse xenografted with human MDA-MB-231 cells assessed as change in heart weight at 12.5 mg/kg, ip administered every 2 days in presence of 50 mg/kg JQ1; assay type: organism-based; settings: in vivo, 48 h; procedure, shortened: as §1
# MCF7 [14] = experiment: Antitumor activity against human MCF7 cells xenografted in BALB/c nude mouse assessed as reduction in tumor volume at 12.5 mg/kg, ip administered every 2 days in presence of 2.5 mg/kg fulvestrant; assay type: functional, organism-based
# Procedure, shortened: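 MCF7 xenografts in female BALB/c nude mice on E2 (10^-2 M, every 2 days), randomised at ~50 mm3. Peptide 12.5 mg/kg ip every 2 days with fulvestrant 2.5 mg/kg sc (DMSO/corn oil 1:10) every 6 days. Caliper volume (1/2 × L × W²); tumours weighed at the end.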
# [15] = Toxicity in BALB/c mouse xenografted with human MDA-MB-231 cells assessed as change in liver morphology at 12.5 mg/kg, ip administered every 2 days in presence of 50 mg/kg JQ1; assay type: organism-based; settings: in vivo, 48 h; procedure, shortened: as §1
# MDA-MB-231 [16] = experiment: Antitumor activity against human MDA-MB-231 cells xenografted in BALB/c nude mouse assessed as reduction in tumor volume at 12.5 mg/kg, ip administered every 2 days in presence of 50 mg/kg JQ1; assay type: functional, organism-based; procedure, shortened: as §2
# [17] = Toxicity in BALB/c mouse xenografted with human MDA-MB-231 cells assessed as change in kidney weight at 12.5 mg/kg, ip administered every 2 days in presence of 50 mg/kg JQ1; assay type: organism-based; settings: in vivo, 48 h; procedure, shortened: as §1
# MCF7 [18] = experiment: Inhibition of cell migration in human MCF7 cells at 10 uM incubated for 24 hrs in presence of JMJD6 inhibitor by inverted microscopic analysis; assay type: functional, cell-based; procedure, shortened: as §3
# MDA-MB-231 [19] = experiment: Inhibition of cell migration in human MDA-MB-231 cells at 10 uM incubated for 24 hrs in presence of JMJD6 inhibitor by inverted microscopic analysis; assay type: functional, cell-based; procedure, shortened: as §3
Compound,Activity [1],Activity [2],Activity (Mus musculus [3]),Activity [4],Activity (MDA-MB-231 [5]),Activity [6],Activity (MCF7 [7]),inhibition (T47D [8]),Activity (T47D [9]),fold change (FC) [10],Activity [11],Activity (Mus musculus [12]),Activity [13],Activity (MCF7 [14]),Activity [15],Activity (MDA-MB-231 [16]),Activity [17],inhibition (MCF7 [18]),inhibition (MDA-MB-231 [19])
H-YGRKKRRQRRRRNQKFKCGE-OH,Non-Toxic,Non-Toxic,Active,Non-Toxic,Active,Non-Toxic,Active,Active,Active,0.45,Non-Toxic,inactive,Non-Toxic,Active,Non-Toxic,Active,Non-Toxic,Active,Active
CC[C@H](C)[C@H](NC(=O)[C@H](Cc1ccc(O)cc1)NC(=O)[C@@H]1C[C@@H](O)CN1C(=O)[C@H](C)NC(=O)[C@@H](NC(=O)CCCCCNC(=O)[C@H](CCC(=O)O)NC(=O)CNC(=O)[C@H](CS)NC(=O)[C@H](CCCCN)NC(=O)[C@H](Cc1ccccc1)NC(=O)[C@H](CCCCN)NC(=O)[C@H](CCC(N)=O)NC(=O)[C@H](CC(N)=O)NC(=O)[C@H](CCCNC(=N)N)NC(=O)[C@H](CCCNC(=N)N)NC(=O)[C@H](CCCNC(=N)N)NC(=O)[C@H](CCCNC(=N)N)NC(=O)[C@H](CCC(N)=O)NC(=O)[C@H](CCCNC(=N)N)NC(=O)[C@H](CCCNC(=N)N)NC(=O)[C@H](CCCCN)NC(=O)[C@H](CCCCN)NC(=O)[C@H](CCCNC(=N)N)NC(=O)CNC(=O)[C@@H](N)Cc1ccc(O)cc1)[C@@H](C)CC)C(=O)O (H-YGRKKRRQRRRRNQKFKCGE[Ahx]IA[Hyp]YI-OH),Non-Toxic,Non-Toxic,Active,Non-Toxic,Active,Non-Toxic,Active,Active,Active,0.53,Non-Toxic,inactive,Non-Toxic,Active,Non-Toxic,Active,Non-Toxic,Active,Active
